# Bioassay records: PubChem, Johns Hopkins Ion Channel Center
# RGS4 pot: potentiators or activators of RGS4; AID 463111; HEK293 M3R/inducible RGS4, carbachol calcium flux Fluo4; stronger effect = lower value; actives 0.92% (n = 310,000); B-score at 10 µM;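 active = B-score of the integrated calcium signal more than 4 SD below the library mean, with starting fluorescence not abnormally high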;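 note: negative B-score means reduced calcium response which marks RGS4 activation or potentiation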
#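 Reagent: ECmax carbachol challenge; Test system: M3R-expressing HEK293 line, RGS4 induced by doxycycline; Schedule: overnight RGS4 induction, 30 min dye load 37 °C, 20 min compound RT; Detection: calcium dye Fluo4 fluorescence; Read-out: Agonist-evoked peak-minus-minimum fluorescence over baseline, integrated ratio, B score.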
# MrgX1 antag: antagonists of human MrgX1 receptor; Q96LB2; MRGX1-HEK293 calcium flux, Fluo-4, BAM8-22 antagonism; stronger effect = lower value; B-score at 10 µM; actives 1.3% (n = 310,000); AID 588676;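 active = calcium-response B-score plate-corrected more than 3 library SD below zero, starting fluorescence within 5 deviations, no agonist response on first addition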;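 note: peak minus trough fluorescence over baseline after final BAM8-22 challenge near maximal dose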
# Target sequence (Q96LB2 whole entry, looked up): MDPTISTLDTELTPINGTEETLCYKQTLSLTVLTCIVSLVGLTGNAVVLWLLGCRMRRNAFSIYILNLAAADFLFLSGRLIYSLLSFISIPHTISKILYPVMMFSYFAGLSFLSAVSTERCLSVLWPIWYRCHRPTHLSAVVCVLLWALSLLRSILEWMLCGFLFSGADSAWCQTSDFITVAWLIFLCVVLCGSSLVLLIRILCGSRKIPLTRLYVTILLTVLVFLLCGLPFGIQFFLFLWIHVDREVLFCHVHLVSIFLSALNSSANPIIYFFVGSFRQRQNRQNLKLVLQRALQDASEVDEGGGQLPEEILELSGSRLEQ
# RGS4 inh: inhibitors of human RGS4; P49798; HEK293 M3R/RGS4 inducible, Fluo-4 calcium flux; stronger effect = higher value; triggered by carbachol at its EC20; B-score at 10 µM; actives 0.45% (n = 310,000); AID 463165;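 active = B-score, a plate-corrected calcium signal, over three deviations above library mean, with baseline fluorescence within five deviations of library mean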;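 note: RGS4 expression induced by doxycycline in cells with stable M3 receptor; B-score is computed from the integrated fluorescence ratio over baseline after carbachol; higher B-score means a larger calcium signal and so more RGS4 inhibition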
# Target sequence (P49798 whole entry, looked up): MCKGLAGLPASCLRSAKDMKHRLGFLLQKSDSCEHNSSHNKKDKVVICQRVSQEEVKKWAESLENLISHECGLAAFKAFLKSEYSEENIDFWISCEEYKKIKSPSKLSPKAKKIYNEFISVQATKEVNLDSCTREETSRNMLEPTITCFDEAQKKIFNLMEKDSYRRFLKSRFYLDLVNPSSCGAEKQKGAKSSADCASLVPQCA
# MrgX1 PAM: human MrgX1 positive allosteric modulation, primary screen | Q96LB2 | MrgX1-HEK293, Fluo-4 calcium flux, FDSS; stronger effect = higher value | B-score at 10 µM | actives 0.63% (n = 310,000) | AID 588675;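 active = plate-corrected calcium response at least 3 library SD above typical, normal starting fluorescence, not activating the receptor alone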;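 note: compound read alongside a low EC10 to EC30 dose of BAM8-22 agonist; peak minus trough fluorescence over baseline measured at the second addition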
# MrgX1 ag: agonists of human MrgX1 receptor. Q96LB2. MrgX1-HEK293 cells, Fluo-4 calcium fluorescence, agonist mode; stronger effect = higher value. B-score at 10 µM. actives 0.44% (n = 310,000). AID 588627;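 active = calcium response B-score plate-corrected fluorescence ratio at least 3 library SD, with starting fluorescence B-score inside 5 SD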
#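 System: HEK293 cells stably expressing human MrgX1 receptor; Dosing: test compound in the initial addition of three; Schedule: overnight plating, then 30 min 37 °C plus 30 min room-temperature dye loading; Detection: kinetic calcium dye fluorescence, Fluo-4 NW; Controls: per-plate positive and negative controls for Z′ factor.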
# MrgX1 ant reconf: reconfirmed antagonist of human MrgX1 receptor signaling; actives 19% (n = 2,300); shares compounds with MrgX1 antag; MrgX1-HEK293, BAM8-22 calcium flux, Fluo-4; stronger effect = lower value; remaining BAM8-22 calcium response % of control (stronger effect = lower value), % at 10 µM; AID 602420;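 active = remaining agonist calcium response no higher than 100% minus 3 SD of agonist-only control wells, with starting fluorescence near control levels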;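 note: agonist BAM8-22 given at a near maximal EC90 to ECmax level; peak minus minimum fluorescence divided by baseline after agonist addition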
# HEK293 Ca flux: activity in parental HEK293 cells lacking MrgX1; fluorescence ratio F(max-min)/F0 at 10 µM; shares compounds with MrgX1 antag; actives 2% (n = 4,000); Fluo-4 calcium fluorescence, FDSS;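 active = duplicate-averaged calcium fluorescence ratio at least three times the standard deviation of buffer wells, a nonspecific response in parental cells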
# HEK293 Ca counter: counter-screen for MrgX1 allosteric activators: effect in parental HEK293 cells | shares compounds with MrgX1 antag | parental HEK293 calcium flux, Fluo-4 fluorescence ratio; stronger effect = higher value | fluorescence ratio F(max-min)/F0 at 10 µM | actives 0.4% (n = 4,000);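 active = calcium fluorescence ratio, averaged over duplicates, at least 3 SD of the buffer-well ratio, meaning a nonspecific response in receptor-free cells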;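 note: untransfected parental HEK293 lacking MrgX1 used as counterscreen for MrgX1 allosteric activators; fluorescence change taken during the second addition on a kinetic imager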
# HEK293 Ca cntr2: counter-screen for MrgX1 activators: effect in parental HEK293 cells; shares compounds with MrgX1 antag; Fluo-4 calcium fluorescence (FDSS); stronger effect = higher value; fluorescence ratio F(max-min)/F0 at 10 µM; actives 8.7% (n = 4,000); AID 624115;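 active = calcium fluorescence ratio at least three times the spread of buffer wells, meaning a non-specific response in parental cells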
# A number is an active result; – = inactive; · = no result shown. Most compounds without a hit are left out; they make up all but 3.5% or so of the library.
SMILES,RGS4 pot,MrgX1 antag,RGS4 inh,MrgX1 PAM,MrgX1 ag,MrgX1 ant reconf,HEK293 Ca flux,HEK293 Ca counter,HEK293 Ca cntr2
O=C(NC1CCCCC1)c1ccc(-c2cccc([N+](=O)[O-])c2)o1,–,–,–,–,–,·,·,·,·
CCCn1nc2cc(C(=O)NCc3ccc(OC)cc3)ccc2c1OCC,–,-5.02,–,–,–,–,–,–,–
C=C1c2ccccc2NC(=O)N1c1ccc(C)cc1,–,-8.69,–,–,–,–,–,–,–
CC(=O)Nc1ccc(NC(=O)COC(=O)Cc2c[nH]c3ccccc23)cc1,–,-5.96,–,–,–,–,–,–,–
CC(C)Sc1nc2c(c(=O)n1C)SC(C)C2 (stereo unspecified),–,-6.9,–,–,–,–,–,–,–
CCOC(=O)CC1CCCCN1Cc1cn(C)nc1-c1ccc2c(c1)OCCO2 (stereo unspecified),–,–,–,–,–,·,·,·,·
CSc1cccc(NC(=O)Cn2cnc(S(=O)(=O)N3CCCC3)c2)c1,–,–,–,–,–,·,·,·,·
C=CC[C@]12C[C@@H](OC)C(=O)C=C1O[C@@H](c1ccc(OC)c(OC)c1)[C@H]2C,–,–,–,–,–,·,·,·,·
O=c1c(Cl)c(NCC2CCCO2)cnn1C12CC3CC(CC(C3)C1)C2 (stereo unspecified),–,–,–,–,–,·,·,·,·
O=C(NCCC1=CCCCC1)N[C@@H](Cc1ccccc1)C(=O)O,–,-9.7,–,–,–,–,–,–,–
COc1cc(OC)c(NC(=O)CCCNC(=O)Cn2cnc3sc(C)c(C)c3c2=O)cc1Cl,–,–,–,–,–,·,·,·,·
CCN(CC)c1ccc2c(Cl)c(Br)c(=O)oc2c1,–,-14.5,–,–,–,–,0.0375,–,–
CCOCCCNCc1ccc(OCCC(C)C)c(OC)c1,–,–,–,–,–,·,·,·,·
CC(C)c1ccc(/C=N/NC(=O)c2cccc(Cl)c2)cc1,–,–,–,–,–,·,·,·,·
O=C(Cn1nnc(-c2ccc(CN3CCOCC3)cc2)n1)N1CCCc2ccccc21,–,–,–,–,–,·,·,·,·
Cc1ccc(-c2csc(N(CC3CCCO3)C(=O)c3ccco3)n2)cc1 (stereo unspecified),–,-4.7,–,–,–,–,–,–,–
CC(=O)Nc1ccccc1Nc1nc(NCCO)nc(N2CCCC2)n1,–,-8.3,–,–,–,–,–,–,–
O=C(NCc1ccco1)c1cc(-c2ccccc2)nc2ccccc12,–,-5.3,–,–,–,–,–,–,–
CCOc1ccc(-c2csc(NC(=O)CSC3=NC(=O)CN3C(C)=O)n2)c2ccccc12,–,–,–,–,–,·,·,·,·
CCCSCCCNC(=O)CC1Oc2ccccc2NC1=O (stereo unspecified),–,-4.9,–,–,–,–,–,–,–
CC(/C=C/c1ccccc1)NC(N)=O (stereo unspecified),–,-5.8,–,–,–,–,–,–,–
CC1(C)CC(=O)C=C(NCCO)C1,–,-4.7,–,–,–,–,–,–,–
N#Cc1ccc(-c2cccs2)nc1SCc1cccnc1,–,–,–,–,–,·,·,·,·
